From the RNAGym collection of RNA variant scans (doi:10.1126/science.aae0568)
Variants at the floor of the assay were thinned out.

B1: tRNA (parent)
chain: GUUCCGUUGGCGUAAUGGUAACGCGUCUCCCUCCUAAGGAGAAGACUGCGGGUUCGAGUCCCGUACGGAACG

Variants of: B1
Test: yeast fitness relative to wild type (ratio to wild type); higher = fitter; tRNA-Arg(CCU), competitive growth, 37 C, YPD
Outline: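 The tRNA-Arg(CCU) gene variants were made by chemical synthesis with a 3% per-site mutation rate at 69 sites and inserted at the native genomic locus of Saccharomyces cerevisiae. After pooling, the strains were competed in YPD at 37°C for 24 hours in six parallel replicates. Gene amplicons from the start population and each end population were read by 100-nucleotide paired-end sequencing, and Darwinian fitness relative to wild type was taken from genotype frequency changes. Genotypes needed ≥ 100 starting reads, and estimates < 0.5 were set to 0.5.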

Variant	yeast fitness
GUUACGUUGGCGUAAUGGUAACGCGUCUCCCUACUAAGGAGAAGACUGCGGGUUCGAGUACCACACGGAACG	≤ 0.5
GUUCCGUUGGCGUAAUGGCAACGCGUCUCCCUCCUGAGGAGAGGACUGCGGGUUCGAGUUCUGUACGGACCG	≤ 0.5
GUUCCGUUGGCGUAAUGGUAACGCGUCUCCGUCUUAAGGAGAAGAUUGCGGGUUCAAGUCCCGUACGGAACG	≤ 0.5
GUACCGUUGGCGUAAUGGUAACGCGUCUCCCUCCUAAGGAGAAGACUGUGGGUUCGAGUCCCGUGCGGAACG	0.711
GUUCCGUUGGCGUAAUGAUAACGCGUCUCCCUCCUAAGGAGAAGACUGCGGGUUCCAGUCCCGUACGGAACG	0.521
GUUCCGUUGGCGUAAUGGUAACGGGUCUCCCUCCUAAGGAGAAGACUGUGAGUUCGAGUCACGUACGGUACG	≤ 0.5
GUUCCGUUGGCAUAAUGGUAACGCGUCUCCCUCCUCAGGAGAAGACUGCGGGUUCGAGUCCCGUACGGAACG	0.628
GUUCCGUUGGCGUAAUGGUCACACGUCUCCCUCCUAAGGAGAAGACUGCAGGUUGGAGUACCGUACGGAACG	≤ 0.5
GUUCCGUUGGCGUUAUGGUAACGGGUCUCCCUCCUAAGGAAAAAACUGCGGGAUCGAGUCCCGUACGGAACG	0.55
GUUCCGUUGGCGUAAUGGUAACACGUCUCCCUCCUAAAGAGAAGACUGCGGGUUCGAGUCCCGUACGGAACG	0.643
GAUCCGUUGGCGUAAUGGUAACGCGUCUCCCUCCUAAGGAGAAGACUGCGGGUUCGAGCCCCGUAGGGAACG	0.537
GUUCCGUUGGCGUAAUGCUAACGCGUAACCCUCCUAAGGAGUAGACUGCGGGUUCGAGUCCCGUACGGAACG	≤ 0.5
GUUCCGUUCGCGUAAUGGUAACGCGUCUCCGUCCUAAGGCGAAGCCUCCGGGUUCGAGUCCCGUACGGAACG	0.668
GUUCCGUUGGCGUCAUGGUAACGCGUCUCCCUCAUAACGAGAAGACUGCGGGUUCGAGUCCCGUACGGAACG	≤ 0.5
GUUCCGUUGGCGUAAUGGUAACGCGUCUCGCUCCUGAGGAGAAGACUGCGGGUUCGUGUCCCGUUCGGAACG	0.555
GUUCCAUUGGCGUAAUGGUAAUGCGUCUCCCUCCUAAGGAGAAGACUGCGGGUUCGAGUCUCGUACGGAGCG	≤ 0.5
GUUUCGUUGGCGUAAUGGAAACGCGUCUUCCUGCUAAGGAGAAGACUGCGGGUUCGAGUCCAGUACGGAACG	≤ 0.5
GUUCCGUUGGUGUAAUGGUAACGCGUCUCCCGCCUAAGGAGAAGACUGCGGGUUCGAGCCCCGUACGGAACG	≤ 0.5
GUUUCGCUGGCGUAAUGGUAACGGGUCUCCCUCAUAAGGAGAAGCCUGCGGGUUCAAGUCACGUCCGGCGCG	≤ 0.5

Variant	yeast fitness
GUUCCGUUGGCGUAAUGGUUACGCGUCUCCCUCGUAAGGAGAAGACUCCGGGUUCGAGUCCCGUACACAACG	≤ 0.5
GUUCCGUUGGCGUAAUGGUAACGCGUCUCCCUCCUAAGGAGUAGACUGCGGGUUCGAGUCCCCUACGGAACG	0.715
GUUCCGUUGGCGUAUUGGUAACGCGUCUUCCUCCUAAGGAGAAGAUUGCGGGUUCGAGUCCCGUACGGAACG	0.667
GUUACGUUGGCGUAAAGGUAACGCGUCUGCCUCCUAAGGAGAAGACUGCGGGUUUGAGUCCCGUAUGGAACG	≤ 0.5
GUUCCGUUGGCGUAAUGGUAACGCGUCUCCCUCCUAAGGAGAAGACUCCGGGUUCGAGUCCCGUACGGAACG	0.977
GUUCCGUUUGCGUAAUGGUAACGCGUCUCCCUCCUAAGGAGAAGACUGCGGGUUCGAGUCCCAUACGGAACG	0.71
GUUCCGUUGGCGUAAUGGUAACGCGUCUCCCUCAUAAGGAGAUGACUGCGGGUUCGAGUCCCGUACGGAACG	0.729
GUUUCCUUGGCGUUAUGGUAACGGGUCUCCCUCCUAAGGAGAAGACUGCGGGUUCGAGUCCCGUAUGGAACG	≤ 0.5
GUUCCGUUGGCGUAAUGGUAACGCAUCACCCUCCUUUGGAGUAGACUGCGGGUUCGAGUCCCGUACGGAACG	≤ 0.5
GUUCCGUUGGCGUAAUGGUAACGCGUCUCCCUCCUAAGGAGAAGACUGCGGGUUCGAGUCCGGUGCGGAACG	0.811
GUUCAGUUGGCGUAAUGGUAACGCGUCUCCUUCCUAAGGGGAAGACUGUGGGUUCGAGUCCCGUACGGAUCG	≤ 0.5
GUUCCGUUGGCGUAAUGGUAACGUGUCUCCUUCCUAAGGAGAAGACUGUGGGUUCGAGUCCCGUACGGAUCG	0.64
GUUCUGUUGGAGUAAUGGUACCGCGUGUCCCUCCUAAGGAGAAGACUGCGGGUUCGAGUCCCGUACGCAACG	≤ 0.5
GUUCCGUUAGCGUAAUGGUAACGCGUCUCCCUCCUAAGGAGAAGACUGCGGGUUCGAGUCCCGUACAGAACG	0.883
GUUCCGUUGGGGUCAUGGUAACGCGUCUCCCUCCUAAGGAGAAGACUGCGGGUUCGCGUCACGUACGGCACG	0.581
GUUCCGUUGGCGUUAUGGUAAAGCGUCUCCCUCCUAAGGAGAAGACUGCGGGUUCGCGUCCCGUACGGAACG	≤ 0.5
GUUCCGUUGGCGUAACCGUAACGCGUGUCCCUCCUAAGGAGAAGACUGCGGGUUCGAGUCCCGUUCGGAACG	≤ 0.5
GUUCCGUAAGCGUAAUGGGAACGGGUCUCCCUCCUAAGGAGAAGACUGCGGGUUCGAGUCCCGUACGGAACG	0.551
GUUCCGUUGGUGUAAUGGUAACGCGUCUGCCUCCUAAGGAGAAGACUGCGGGUUGGGGUCCCGUACGGAACG	≤ 0.5
